Experimental data: ChEMBL document CHEMBL1153231, “Novel thioamide derivatives as neutral CB1 receptor antagonists” (Bioorg Med Chem Lett, 2010)
pIC50: −log10 of the molar value. Values after ≈ are worked out from the molar mass of the structure shown.

What was measured:
[1] = molecular target: Cannabinoid receptor 1 (Homo sapiens, UniProt P21554); assay: Agonist activity at human CB1 receptor assessed as stimulation of [35S]GTPgammaS binding; format: functional
[2] = Aqueous solubility of the compound; format: physicochemical
[3] = Plasma concentration in mouse at 20 umol/kg, po after 0.5 hrs; format: ADME, organism-based
Method in brief: (§1)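 Cafeteria-diet-induced obese mice were given repeated peroral doses. Plasma and brain tissue were sampled 0.5 h, 2 h and 6 h after the last dose, and after a 7-day washout. Levels of both the parent thioamide and its carboxamide counterpart were measured in the same samples. Plasma levels are per litre and brain levels per gram of tissue.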

[4] = Plasma concentration in mouse at 20 umol/kg, po after 2 hrs; format: ADME, organism-based; method in brief: as §1
[5] = test system: Mus musculus; assay: Reduction in body weight of diet induced obese C57BL/6 mouse at 20 umol/kg after 1 to 3 weeks relative to control; format: functional; set-up: scale not given: the % may be the effect or the level left
Method in brief: (§2)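 The test agents were given perorally to cafeteria-diet-induced obese mice over 1–3 weeks. Body weight was tracked as a percentage of initial body weight and compared with vehicle-treated animals.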

[6] = Drug level in mouse brain at 20 umol/kg, po after 6 hrs; format: ADME, organism-based; method in brief: as §1
[7] = Drug level in mouse brain at 20 umol/kg, po after 0.5 hrs; format: ADME, organism-based; method in brief: as §1
[8] = Drug level in mouse brain at 20 umol/kg, po after 2 hrs; format: ADME, organism-based; method in brief: as §1
[9] = Plasma concentration in mouse at 20 umol/kg, po after 6 hrs; format: ADME, organism-based; method in brief: as §1
[10] = Plasma concentration in mouse at 20 umol/kg, po after 7 days; format: ADME, organism-based; method in brief: as §1
[11] = Drug level in mouse brain at 20 umol/kg, po after 7 days; format: ADME, organism-based; method in brief: as §1
[12] = test system: Mus musculus; assay: Reduction in body weight of diet induced obese C57BL/6 mouse at 20-60 umol/kg after 1 week relative to control; format: functional; set-up: scale not given: the % may be the effect or the level left; method in brief: as §2

Chain of Cannabinoid receptor 1 (P21554 whole entry): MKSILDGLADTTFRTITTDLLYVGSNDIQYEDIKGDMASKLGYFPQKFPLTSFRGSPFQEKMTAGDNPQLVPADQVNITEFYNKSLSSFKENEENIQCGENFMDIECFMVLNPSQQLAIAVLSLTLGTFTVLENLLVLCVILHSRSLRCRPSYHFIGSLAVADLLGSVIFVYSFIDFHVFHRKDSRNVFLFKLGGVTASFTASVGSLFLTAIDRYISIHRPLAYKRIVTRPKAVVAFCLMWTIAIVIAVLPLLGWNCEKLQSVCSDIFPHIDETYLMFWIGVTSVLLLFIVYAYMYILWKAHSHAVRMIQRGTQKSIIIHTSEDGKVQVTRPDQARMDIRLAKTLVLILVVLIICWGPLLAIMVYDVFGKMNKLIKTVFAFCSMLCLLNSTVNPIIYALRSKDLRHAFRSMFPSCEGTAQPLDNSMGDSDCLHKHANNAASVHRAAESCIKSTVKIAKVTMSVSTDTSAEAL

| Compound | pIC50 [1] | solubility [2] [µM] | concentration at 0.5 h [3] [nM] | concentration at 2 h [4] [nM] | Activity [5] [%] | concentration at 6 h [6] [µmol/g] | concentration at 0.5 h [7] [µmol/g] | concentration at 2 h [8] [µmol/g] | concentration at 6 h [9] [nM] | concentration at 168 h [10] [nM] | concentration at 168 h [11] [µmol/g] | Activity [12] [%] |
| --- | --- | --- | --- | --- | --- | --- | --- | --- | --- | --- | --- | --- |
| O=C(NC1CCCCC1)c1cnc(-c2ccc(Cl)cc2)c(-c2ccc(Cl)cc2)n1 | 7.78 | < 0.1 |  |  |  |  |  |  |  |  |  |  |
| O=C(NC1CCC(F)(F)CC1)c1cnc(-c2ccc(Cl)cc2)c(-c2ccc(Cl)cc2)n1 | 8.28 | < 0.1 |  |  |  |  |  |  |  |  |  |  |
| S=C(NC1CCCCC1)c1cnc(-c2ccc(Cl)cc2)c(-c2ccc(Cl)cc2)n1 | 8.24 | 6.1 (≈ 2.7 µg/mL) |  |  |  |  |  |  |  |  |  |  |
| Cc1c(C(=O)NN2CCCCC2)nn(-c2ccc(Cl)cc2Cl)c1-c1ccc(Cl)cc1 [RIMONABANT] |  | < 1.1 | 1360 | 1950 | 85 | 0.68 | 1.11 | 1.69 | 900 |  |  |  |
| COCc1nc(-c2ccc(Cl)cc2)c(-c2ccc(Cl)cc2)nc1C(=O)NC1CCC(F)(F)CC1 | 8.54 | < 0.1 | 136 | 153 |  | 0.07 | 0.05 | 0.08 | 148 | 24 |  |  |
| FC1(F)CCC(NC(=S)c2cnc(-c3ccc(Cl)cc3)c(-c3ccc(Cl)cc3)n2)CC1 | 8.35 | 6.6 (≈ 3.16 µg/mL) |  |  |  |  |  |  |  |  |  |  |
| COCc1nc(-c2ccc(Cl)cc2)c(-c2ccc(Cl)cc2)nc1C(=S)NC1CCC(F)(F)CC1 | 8.62 | < 0.1 | 403 | 604 |  | 0.14 | 0.18 | 0.32 | 137 | 32 | 0.05 | 85 |
